This is an account of results in paper PMC4873341 (Molecular cancer therapeutics, 2016).

The term EC50 denotes the concentration needed to bring the measured effect to its halfway point. One may read the AUC(0-t) as exposure summed from dosing to a finite time, without extrapolation to infinity. Low readings indicate low exposure, high ones high exposure. Usually Cmax stands for the highest concentration seen after dosing.

Where two headings read alike, the source gives them in different places. A value given as a limit tells only on which side of the number the result lay.

The test system of one series is Hh pathway. The series is classed as cell-based. The following applies: for Induction of Hh pathway activation by sterol alone: Shh-Light2 cells, absence of SHHN conditioned medium; for Hh pathway inhibition by single drug at subtherapeutic dose: posaconazole 1 μM, KAAD-cyclopamine 10 nM, vismodegib 20 nM, SHHN CM.
For another series, the system named is CYP2C9. Particulars: cited from earlier work.
In series [1] the test system is cytochrome P450 (CYP) 3A4. Particulars: cited from earlier work.
In another series the test system is CYP2C19. Particulars: cited from earlier work.
The test system of series [2] is Hh pathway (SMO). Briefly: SHH-Light2 reporter assay stimulated with SAG. The series is classed as cell-based. The following applies: for EC50: read-out: EC50 of SAG. (In a reporter assay the amount or activity of a reporter protein is the signal.)
For another series, the system named is CYP 2E1. Particulars: cited from earlier work.
Another series relates to BCC tumors. As to the kind of experiment: Necrosis scoring of H&E sections of BCC tumors. The series is classed as in vivo, mice. Particulars: posaconazole treated vs vehicle control; p = 0.0028.
In series [3] the test system is drug-resistant SMO mutants (D477G, E522K, G457S, S392N, D388N, N223D, L225R). Type of series: cell-based, murine.
For series [4], the system named is Hh pathway in allografted BCC tumors. Briefly: Gli1 mRNA in allografted BCC tumors. The series is classed as in vivo, mice. The following applies: 30 or 60 mg/kg twice per day by oral gavage for 5 days; p = 0.0224, p = 0.0033.
A short description of series [5]: Plasma pharmacokinetic study, single oral dose. Type of series: in vivo, Balb-c mice. The following applies: for AUC(0-t) / Cmax: Balb-c, mouse, plasma, po. In a few lines: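 Balb-c mice, given acidified drinking water (pH 2.5), received one oral gavage of test-compound oral suspension diluted in sterile water (30 or 60 mg/kg). Mice were killed at various times. Plasma was extracted with methanol/formic acid containing tolbutamide internal standard and analysed by LC-MS/MS (C18 column). Parameters came from noncompartmental analysis; 3 mice per time point, mean ± S.D.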

The next series has as its system SMOA1 (SMO W539L) mutant. Type of series: cell-based. The following applies: Shh-Light2 SmoA1 cells.
Series [6] deals with Hh pathway (Ptch-/- murine embryonic fibroblast cells). The series is classed as cell-based. The following applies: Mus musculus, read-out: IC50 of Hh pathway inhibition.
Another series has as its system CYP 2C8. Particulars: cited from earlier work.
A further series concerns CYP 2D6. Particulars: cited from earlier work.
In series [7] the test system is SMO accumulation in primary cilia. The series is classed as cell-based. Particulars: SHHN and posaconazole 7.5 μM; ~87% with SHHN and vehicle; p < 0.0001. In a few lines:
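NIH-3T3 cells were stimulated with SHHN conditioned medium together with 7.5 μM test compound or vehicle. Cells were immunostained for SMO (rabbit polyclonal, 1:750) and acetylated tubulin (mouse monoclonal, 1:1000), then detected with AlexaFluor 488 and 594 secondaries. Confocal images were scored for the percentage of primary cilia with SMO; mean ± S.D. of at least 7 fields.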

The next series deals with CYP 1A2. Particulars: cited from earlier work.
The next series has as its target SMO (Mus musculus, UniProt P56726). Briefly: Fluorescent BODIPY-cyclopamine competition assay. Particulars: BODIPY-cyclopamine 5 nM. Type of series: binding.
The subject of series [8] is ASZ and BSZ basal cell carcinoma cells. Briefly: Quantitative PCR of Gli1 transcript in ASZ and BSZ basal cell carcinoma cells. The series is classed as cell-based, murine. Particulars: posaconazole 1 μM; KAAD-cyclopamine 40 nM; GDC-0449 40 nM; 2 days.
Series [9] deals with Hh pathway (SMO). As to the kind of experiment: SHH-Light2 reporter assay stimulated with 20. The series is classed as cell-based.
The test system of series [10] is murine Ptch+/-;p53-/- BCC allografts. Briefly: Tumor growth of subcutaneous BCC allografts. The following applies: 30 mg/kg or 60 mg/kg twice-daily, oral gavage; p < 0.005. Type of series: in vivo, mice.
A further series has as its system SMO-G457S. Type of series: cell-based, murine.
The mark [11] stands for this setting: higher than human values of ref 41.
The mark [12] stands for this setting: increasing concentrations of posaconazole.

Chain of SMO (P56726 33-793): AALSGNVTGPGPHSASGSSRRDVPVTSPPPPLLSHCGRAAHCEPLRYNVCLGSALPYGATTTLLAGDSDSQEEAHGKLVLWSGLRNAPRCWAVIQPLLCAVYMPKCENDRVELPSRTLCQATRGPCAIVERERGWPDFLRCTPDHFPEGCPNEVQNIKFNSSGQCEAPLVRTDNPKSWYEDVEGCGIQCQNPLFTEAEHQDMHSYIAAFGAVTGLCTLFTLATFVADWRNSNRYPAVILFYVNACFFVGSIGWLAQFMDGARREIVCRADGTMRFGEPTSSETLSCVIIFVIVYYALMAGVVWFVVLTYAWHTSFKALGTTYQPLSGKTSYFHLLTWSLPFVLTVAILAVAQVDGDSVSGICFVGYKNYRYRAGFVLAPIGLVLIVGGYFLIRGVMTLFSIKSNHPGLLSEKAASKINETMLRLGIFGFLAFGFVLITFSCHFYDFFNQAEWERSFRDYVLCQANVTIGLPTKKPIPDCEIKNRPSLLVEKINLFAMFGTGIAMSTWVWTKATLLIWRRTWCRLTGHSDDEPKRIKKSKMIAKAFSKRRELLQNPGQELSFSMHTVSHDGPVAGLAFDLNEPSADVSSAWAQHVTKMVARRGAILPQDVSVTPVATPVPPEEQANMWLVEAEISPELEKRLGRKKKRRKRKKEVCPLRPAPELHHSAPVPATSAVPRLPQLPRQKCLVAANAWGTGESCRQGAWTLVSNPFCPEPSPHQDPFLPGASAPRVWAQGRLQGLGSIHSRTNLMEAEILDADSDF

With `C[C@@H](c1ncncc1F)[C@](O)(Cn1cncn1)c1ccc(F)cc1F` [voriconazole], in the series with Hh pathway (Shh Light2, read-out: No detectable inhibition of the Hh pathway up to), the IC50 is over 40000 nM.
For `CCC(C)n1ncn(-c2ccc(N3CCN(c4ccc(OCC5COC(Cn6cncn6)(c6ccc(Cl)cc6Cl)O5)cc4)CC3)cc2)c1=O` (stereo not drawn) [itraconazole], the CYP2C9 inhibition result in the series on CYP2C9 is on record as “weaker inhibitors”. Moreover, the CYP3A4 inhibition result in series [1] is “strong inhibitors and substrates”. In addition, the CYP2C19 inhibition entry in the series with CYP2C19 was “weaker inhibitors”.
As for `CNC1CCC(N(Cc2cccc(-c3ccncc3)c2)C(=O)c2sc3ccccc3c2Cl)CC1` (stereo not drawn) [SAG], the EC50 in the series on Hh pathway (SMO) [2] (0 nM KAAD-cyclopamine) was 34 nM; with Hh pathway (SMO) [2] (with 100 nM KAAD-cyclopamine), 244 nM.
Regarding `CC(C)CCC[C@@H](C)[C@H]1CC[C@H]2[C@@H]3CC=C4C[C@@H](O)CC[C@]4(C)[C@H]3CC[C@]12C` [cholesterol], the “Induction of Hh pathway activation by sterol alone” value (shortened to “Induction of Hh pathway activation”) in the series with Hh pathway is given as “insufficient to induce Hh pathway activation”.
Take `CC[C@@H]([C@H](C)O)n1ncn(-c2ccc(N3CCN(c4ccc(OC[C@@H]5CO[C@@](Cn6cncn6)(c6ccc(F)cc6F)C5)cc4)CC3)cc2)c1=O` [posaconazole]: in the series on CYP 2E1, the CYP2E1 inhibition entry was “does not inhibit”. For the same molecule, the “Tumor necrosis (necrosis score 0-3)” value in the series on BCC tumors is listed as “significant levels of necrosis”. In [3] (Smo-/- fibroblasts, SHHN CM), the “Activity against drug-resistant SMO mutants, single drug” value was “showed inhibitory activity against all of the tested drug-resistant SMO mutants”. In series [4], the “Hh pathway inhibition in tumors as measured by Gli1 mRNA” value was “significant inhibition of the Hh pathway”. In [5] (30 mg/kg), this molecule yielded an AUC(0-t) of 245 µg·h/mL and a Cmax of 16100 ng/mL. In [5] (60 mg/kg), the AUC(0-t) turned out to be 288 µg·h/mL and the maximum concentration (Cmax) was 15900 ng/mL. Moreover, in [5] (setting [11]), the “AUC0-24h, murine 30 mg/kg relative to human 800 mg single dose” value is reported as ~ 5 x and the “Plasma Cmax, murine 30 mg/kg relative to human 800 mg single dose” value is ~ 12 x. Besides, the CYP2C9 inhibition result in the series with CYP2C9 is reported as “does not inhibit”. In addition, the CYP3A4 inhibition entry in series [1] is listed as “inhibits”. In addition, the “Inhibition of pathway activity” value with SMOA1 (SMO W539L) mutant is “no inhibitory effect”. For the same molecule, the IC50 in series [6] stood at 986 nM. For the same molecule, the CYP2C8 inhibition result in the series on CYP 2C8 is listed as “does not inhibit”. In addition, the “Decrease of the IC50 of posaconazole by KAAD-cyclopamine” value with Hh pathway (increasing concentrations of KAAD-cyclopamine) is on record as ~ 2.5 fold. Further, the “Hh pathway inhibition by single drug at subtherapeutic dose” value (“Hh pathway inhibition by single drug” below) with Hh pathway was “partially inhibited the Hh pathway”. In the series on CYP 2D6, the CYP2D6 inhibition entry is recorded as “does not inhibit”. For the same molecule, in the series on Hh pathway (SMO) [2] (posaconazole 0 to 7.5 μM), the “Effect on maximal induction of pathway activation by SAG” value is “significantly decreased the maximal induction of pathway activation” and the “Effect on the EC50 of SAG” value is given as “did not significantly alter the EC50 of SAG”. In addition, the “Primary cilia with SMO accumulation” value in [7] was ~ 16%. For the same molecule, the CYP1A2 inhibition entry in the series with CYP 1A2 is “does not inhibit”. Also, the “Fluorescence of BODIPY-cyclopamine bound to SMO” value on SMO (increasing concentrations up to 10 μM) is listed as “did not significantly decrease the fluorescence”. The “Pathway inhibition as measured by Gli1 mRNA, single drug” value (from here on “Pathway inhibition as measured”) in series [8] was “significantly inhibited the pathway”. Further, the IC50 in the series on Hh pathway (SMO) [9] (Shh Light2, read-out: IC50 of pathway activation by 20(S)-hydroxycholesterol) amounted to 164 nM. In the series with Hh pathway (SMO) [9] (setting [12]), the “Effect on maximal pathway activation of 20(S)-hydroxycholesterol” value is reported as “decreased maximal pathway activation” and the “Effect on the EC50 of 20(S)-hydroxycholesterol” value is “did not significantly alter the EC50 of the oxysterol”. Further, the “Tumor growth compared to vehicle control” value in [10] is given as “significantly suppressed tumor growth”.
Turning to `CC(O)C(C)n1ncn(-c2ccc(N3CCN(c4ccc(OCC5COC(Cn6cncn6)(c6ccc(Cl)cc6Cl)O5)cc4)CC3)cc2)c1=O` (stereo not drawn) [hydroxy-itraconazole], the CYP2C9 inhibition result with CYP2C9 was “weaker inhibitors”. The CYP3A4 inhibition result in series [1] was “strong inhibitors and substrates”. Moreover, the CYP2C19 inhibition entry with CYP2C19 is “weaker inhibitors”.
As to `CS(=O)(=O)c1ccc(C(=O)Nc2ccc(Cl)c(-c3ccccn3)c2)c(Cl)c1` [vismodegib], the “Response of vismodegib-resistant SMO mutants (D477G, E522K)” value in series [3] (vismodegib 0.5 μM (~40x IC50)) is “resistant”. Also, the “Hh pathway inhibition by single drug” value in the series on Hh pathway is “partially inhibited the Hh pathway”. For the same molecule, the “Pathway inhibition as measured” value in series [8] is recorded as “significantly inhibited the pathway”.
Regarding `Cc1c(C(=O)Nc2ccc(N3C[C@@H](C)O[C@@H](C)C3)nc2)cccc1-c1ccc(OC(F)(F)F)cc1` [sonidegib], the “Response of SMO-G457S” value is “resistant” with SMO-G457S (sonidegib 0.05 μM) and “inhibited” with SMO-G457S (sonidegib 0.5 μM). For the same molecule, the “Response of sonidegib-resistant SMO mutants” value in series [3] (sonidegib 0.5 μM (~80x IC50)) was “resistant”.
Turning to `CC(C)=CCC[C@@H](C)[C@H]1CC[C@H]2[C@@H]3CC=C4C[C@@H](O)CC[C@]4(C)[C@H]3CC[C@]12C` [desmosterol], the “Induction of Hh pathway activation” value with Hh pathway is “insufficient to induce Hh pathway activation”.
In the case of `CC1=C2C[C@H]3[C@@H](CC=C4CC(=O)CC[C@@]43C)[C@@H]2CC[C@]12O[C@@H]1C[C@H](C)CN(CCNC(=O)CCCCCNC(=O)CCc3ccccc3)[C@H]1[C@H]2C` [KAAD-cyclopamine], in the series with Hh pathway, the “Hh pathway inhibition by single drug” value was “partially inhibited the Hh pathway”. Besides, in the series with Hh pathway (read-out: IC50 of Hh pathway inhibition (given as 1x IC50), SHH-Light2 cells), the IC50 is 20 nM. Further, in the series on Hh pathway (SMO) [2] (KAAD-cyclopamine 20 nM (1x IC50)), the “Shift (increase) of the EC50 of SAG” value is ~ 3.5 fold. The “Fluorescence of BODIPY-cyclopamine bound to SMO” value on SMO (KAAD-cyclopamine 200 nM and 400 nM) was “reduced the fluorescence of BD bound to SMO to baseline levels”. For the same molecule, the “Pathway inhibition as measured” value in series [8] is given as “significantly inhibited the pathway”.
`CC(C)CCC[C@@H](C)[C@H]1CC[C@H]2C3=CC[C@H]4C[C@@H](O)CC[C@]4(C)[C@H]3CC[C@]12C` [lathosterol]: the “Induction of Hh pathway activation” value with Hh pathway is listed as “insufficient to induce Hh pathway activation”.
